# The list is not random: actives were taken first. Their share in the collection is about 7.6%.
# Jurkat tox 60K: reduces viability or proliferation of Jurkat cells; Jurkat E6.1 viability, ATP luminescence, 48 h; inhibition, % at 4 µM; 56,000 compounds, 1.2% hits; AID 463;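 active = inhibition above the mean inhibition of all tested compounds plus 3 SD, cut at about 28% in these data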
# HEK293 NFkB inh: lowers PMA/ionomycin-induced NF-kB signal in HEK293 cells; HEK-293 NF-kB luciferase reporter, luminescence; inhibition, % at 3 µM; 62,000 compounds, 0.21% hits;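 active = inhibition above the mean of all tested compounds plus 3 SD, cut at about 40% in these data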;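 also: 0% = stimulated DMSO wells and 100% = 10 µM reference inhibitor 5653914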
#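 System – HEK-293 cells with stable firefly luciferase reporter driven by four HIV NF-kB elements · Doses – one dose, 3 µM · Schedule – 1 h compound pre-incubation, 16 h PMA/ionomycin at 37 °C · Technique – luminescence from luciferase substrate reagent · Measure – percent inhibition normalized per plate to DMSO and reference-inhibitor controls · Replicates – tested once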
# M1 antag: M1 muscarinic receptor (rat) antagonism; 64,000 compounds, 3.4% hits; CHO-M1 cells, Fluo-4 calcium, ACh EC80 antagonist mode; hits give low values; B-score at 10 µM;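 active = calcium fluorescence response, raw or row-and-column corrected B-score, differing from the plate sample mean either way at a set confidence level, mostly lower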
# Target sequence (P08482 whole entry, looked up): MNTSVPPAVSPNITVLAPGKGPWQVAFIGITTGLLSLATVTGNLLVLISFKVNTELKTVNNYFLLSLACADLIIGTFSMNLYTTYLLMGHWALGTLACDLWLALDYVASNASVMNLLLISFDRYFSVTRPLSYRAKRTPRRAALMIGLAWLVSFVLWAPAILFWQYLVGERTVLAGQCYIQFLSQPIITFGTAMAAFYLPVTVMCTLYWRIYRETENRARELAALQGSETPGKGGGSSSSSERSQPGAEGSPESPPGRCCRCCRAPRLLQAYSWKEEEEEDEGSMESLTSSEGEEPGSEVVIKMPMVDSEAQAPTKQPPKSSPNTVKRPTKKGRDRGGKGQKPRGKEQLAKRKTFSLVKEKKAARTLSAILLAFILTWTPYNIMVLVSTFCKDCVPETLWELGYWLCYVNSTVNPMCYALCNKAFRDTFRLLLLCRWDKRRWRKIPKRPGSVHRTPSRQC
# hDAT+cocaine: changed human dopamine transporter uptake under cocaine IC80 | LLC-PK1 hDAT cells, [14C]-dopamine uptake with cocaine IC80; actives deviate in either direction | B-score at 10 µM | 110,000 compounds, 1.3% hits | AID 449768;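 active = Z score or B-score, a plate-position-corrected score, falls beyond the plate's 99.7% confidence bounds, in either direction; inactive = both scores lie inside the 99.7% bounds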;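 also: scored against the spread of the other compound wells on the same plate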
# D1 mod: D1 dopamine receptor (human) allosteric modulation | P21728 | HEK293 D1, CRE-luciferase, dopamine EC30 potentiation; actives deviate in either direction | B-score at 10 µM | 58,000 compounds, 5.9% hits | AID 641;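 active = luminescence count or its row- and column-corrected plate score outside the 99.7% band of the plate's sample wells, on either side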
# M1 ag: agonists of M1 muscarinic receptor; CHO-M1 cells, Fluo-4 calcium fluorescence, agonist mode; hits give high values; 64,000 compounds, 3% hits; B-score at 10 µM;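 active = fluorescence rise, raw or as B-score row- and column-corrected plate score, outside the 99.7% band of its plate's samples, either direction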
# M1 antag conf: confirmation of rat M1 muscarinic receptor antagonists; shares compounds with M1 antag; CHO-M1 cells, Fluo-4 calcium, ACh EC80 antagonism; hits give low values; calcium response (max-min fluorescence) at 10 µM; 1,700 compounds, 43% hits; AID 677;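 active = calcium response below the same-plate mean of wells given acetylcholine alone at its 80%-effect dose, minus 3 SD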;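 also: raw fluorescence intensity difference in arbitrary instrument units and not normalized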
# mGluR4 antag: mGluR4 (human) activity, M1 antagonist secondary assay. shares compounds with M1 antag. CHO-mGluR4 calcium flux, Fluo-4 fluorescence, glutamate EC80; hits give low values. fluorescence response (max-min) at 10 µM. 1,700 compounds, 0.9% hits;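 active = fluorescence response below the plate's average for near-maximal glutamate wells, less 3 SD of those wells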;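 also: raw unnormalized fluorescence span taken in the window right after glutamate addition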
# Starred values were filed as active, the others as inactive; · = no result shown.
SMILES,Jurkat tox 60K,HEK293 NFkB inh,M1 antag,hDAT+cocaine,D1 mod,M1 ag,M1 antag conf,mGluR4 antag
O=C(CSc1nnc(COc2ccc3c(c2)CCCC3)o1)Nc1ccc(F)cc1,4,14,-0.8,-0.47,0.01,-0.089,·,·
CC1CCN(Cc2ccc(NC(=O)C3CCN(c4nnc(-n5cccc5)s4)CC3)cc2)CC1,7,11,-13*,0.74,-2.2,-0.72,15*,220
CCOc1ccc(Nc2oc(-c3cccc(Cl)c3)nc2C#N)cc1,·,·,·,-0.057,·,·,·,·
O=C(NCCN1Cc2ccccc2C1=O)c1cccs1,1,-10,-0.58,0.01,-0.023,0.67,·,·
COc1ccc(OC)c(NC(=O)CNC(=O)Cn2c(C)cc3ccccc3c2=O)c1,·,·,·,0.53,·,·,·,·
COC(=O)[C@H]1C[C@@H]1[C@H](NC(=O)c1cc(C)on1)c1ccccc1,·,·,·,-1.4,·,·,·,·
Cn1c(=Nc2ccc(N3CCOCC3)cc2)ccc2ccccc21,-4,6,-10*,1.8,-0.81,0.32,289*,197
COc1ccc(Cc2nc3ccc(S(N)(=O)=O)cc3[nH]2)cc1OC,1,20,-2.9*,0.86,-0.11,0.42,580,225
O=C(OCCN1CCCCC1)c1ccccc1Cl,0,3,-2.6*,·,-1.7,-0.096,543,230
CCn1nnnc1SCC(=O)Nc1nc2ccc(OC)cc2s1,·,·,·,-0.017,·,·,·,·
Cc1cc(C(=O)N/N=C/c2cccc(OC(=O)c3ccco3)c2)n[nH]1,·,·,·,-0.22,·,·,·,·
COC(=O)/C(C(C)=O)=C(/C=C/C=C/N(C)C)N(C)C,·,·,·,-1.4,·,·,·,·
CCN(CC)C(=O)CSc1nc2cccnc2n1-c1ccccc1OC,-3,13,0.71,-1.2,0.32,-0.67,·,·
O=C(Cn1cnc2ccccc21)OCC(=O)N1CCc2ccccc2C1,8,24,-1.7*,1.1,-0.093,-1.2,598,221
CCC(C)Nc1nc2c(c(=O)n(C)c(=O)n2C)n1Cc1ccc(Cl)cc1 (stereo not drawn),3,1,-0.87,1.4,0.032,-1.2,·,·
Cc1ccc(-n2nnc3c(SCC(=O)NCC4CCCO4)ncnc32)cc1 (stereo not drawn),·,16,-2.4*,-0.073,·,1.5,569,247
Cc1ccc(-n2c(SCC(=O)Nc3cc(C)on3)nc3c(c2=O)SC(C)C3)cc1 (stereo not drawn),-3,16,0.07,-0.32,2.3,0.62,·,·
c1cncc(C(c2nnnn2C2CCCC2)N2CCCC2)c1 (stereo not drawn),0,6,-2*,-0.42,-0.035,0.12,662,207
COc1ccc(OC)c(S(=O)(=O)N(C)CC(=O)Nc2ccc3c(c2)OCO3)c1,-5,18,0.75,-0.98,-0.0078,0.43,·,·
COc1ccc(OC)c(S(=O)(=O)NCCC2=CCCCC2)c1,2,17,-2.7*,0.92,0.099,1.2,441*,229
O=C(Nc1ccc(N2CCN(C(=O)c3ccc(Cl)cc3)CC2)cc1)c1cc2ccccc2o1,·,·,·,-0.46,·,·,·,·
CC(=O)Nc1ccccc1C(=O)N1CCc2ccccc21,9,-5,-0.43,-0.032,0.091,-0.42,·,·
Cc1ccc(N2CC(c3nc4ccccc4n3C)CC2=O)cc1C (stereo not drawn),-1,6,-4.1*,1.3,-0.26,0.11,447*,234
NC(=O)CN1CCN(c2ccccc2F)CC1,-2,3,0.62,0.26,-0.089,0.05,·,·
CC(C(=O)c1ccccc1)n1cnc2ccccc2c1=O (stereo not drawn),-6,0,-10*,0.071,0.075,-0.26,608,209
COc1ccccc1-n1cnc2cc(NC(=O)c3ccco3)ccc21,·,·,·,-0.084,·,·,·,·
CCSC1=C(C#N)C2(CCCCC2)C(C#N)=C(N)N1,4,10,-2.7*,-0.66,-0.24,-0.91,505,212
COc1cc(NC(=O)Cc2cccs2)ccc1-n1cnnn1,-2,-4,0.039,0.73,-0.43,0.32,·,·
Cc1nn(C)c(C)c1CN(C)C(=O)c1cc2n(n1)C(C(F)(F)F)CC(c1cccs1)N2 (stereo not drawn),-2,21,-3.5*,0.33,-0.41,-1.8,590,244
CCC(c1nnnn1Cc1ccco1)N(Cc1ccccc1OC)Cc1cc2cc(C)ccc2[nH]c1=O (stereo not drawn),2,21,-2.2*,-0.55,0.8,0.65,590,201

# Screening results from PubChem BioAssay.
